Experimental findings from ChEMBL document CHEMBL1275500, “Characterization of the new metallo-beta-lactamase VIM-13 and its integron-borne gene from a Pseudomonas aeruginosa clinical isolate in Spain” (Antimicrob Agents Chemother, 2008) are described below.

A word on the MIC: it is the smallest concentration in the dilution series that meets the test's criterion for growth inhibition. The term kcat/Km denotes the turnover number divided by the Michaelis constant. Usually Km stands for the concentration of substrate that gives half-maximal velocity. In general, kcat refers to the maximal rate divided by the concentration of active sites.

In brackets after ≈: the same amount, converted by molar mass. A value given as a limit tells only on which side of the number the result lay.

Series [1] concerns Pseudomonas aeruginosa. Kind of series: Antimicrobial activity against Pseudomonas aeruginosa isolate PA-SL2 harboring blaVIM-13 gene by Etest method. In kind it is functional.
Series [2] deals with Escherichia coli. The series can be described thus: Antimicrobial activity against Escherichia coli XL1-Blue harboring pUCP carrying VIM-1 gene by Etest method in presence of Tazobactam. It counts as functional. In a few lines: (§1)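 Etest MICs of piperacillin, piperacillin-tazobactam, ceftazidime, cefepime, cefotaxime, aztreonam, imipenem and meropenem, run per manufacturer's recommendations. Strains were E. coli XL1-Blue or P. aeruginosa PAO1 carrying pUCP24-derived plasmids with blaVIM-1 or blaVIM-13 (cloned by EcoRI) inserted in the lacZ-promoter orientation. E. coli transformants were selected on 10 μg/ml gentamicin MacConkey agar; PAO1 electroporants were selected on 50 μg/ml gentamicin LB agar.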

Series [3] concerns Escherichia coli. The series can be described thus: Antimicrobial activity against Escherichia coli XL1-Blue harboring pUCP carrying VIM-13 gene by Etest method. It counts as functional. The method, boiled down: as §1
The subject of series [4] is Pseudomonas aeruginosa. The series can be described thus: Antimicrobial activity against Pseudomonas aeruginosa PAO1 harboring pUCP carrying VIM-13 gene by Etest method in presence of Tazobactam. It counts as functional.
Series [5] concerns Escherichia coli. The series can be described thus: Antimicrobial activity against Escherichia coli XL1-Blue harboring pUCP carrying VIM-13 gene by Etest method in presence of Tazobactam. It counts as functional. The method, boiled down: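 blaVIM-13 was PCR-amplified, passed through pGEM-T, and moved as an EcoRI fragment into pUCP24, with the insert oriented with the lacZ promoter (checked by PCR and sequencing). It was transformed into CaCl2-competent E. coli XL1-Blue and selected on MacConkey agar with 10 μg/ml gentamicin. Piperacillin-tazobactam MIC was read by Etest strip.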

For series [6], the system named is Pseudomonas aeruginosa. The series can be described thus: Antimicrobial activity against Pseudomonas aeruginosa isolate PA-SL2 harboring blaVIM-13 gene by Etest method in presence of Tazobactam. It counts as functional.
Series [7] deals with Escherichia coli. Kind of series: Antimicrobial activity against Escherichia coli XL1-Blue by Etest method in presence of Tazobactam. It counts as functional.
In series [8] the test system is Pseudomonas aeruginosa. Kind of series: Antimicrobial activity against Pseudomonas aeruginosa PAO1 harboring pUCP carrying VIM-1 gene by Etest method. It counts as functional. The method, boiled down:
as §1

In series [9] the test system is Escherichia coli. Kind of series: Antimicrobial activity against Escherichia coli XL1-Blue by Etest method. In kind it is functional.
In series [10] the test system is Escherichia coli. The series can be described thus: Antimicrobial activity against Escherichia coli XL1-Blue harboring pUCP carrying VIM-1 gene by Etest method. It counts as functional. The method, boiled down:
as §1

Series [11] deals with Pseudomonas aeruginosa. Kind of series: Antimicrobial activity against Pseudomonas aeruginosa isolate PA-SD2 harboring blaVIM-1 gene by Etest method in presence of Tazobactam. It counts as functional.
Series [12] deals with Pseudomonas aeruginosa. The series can be described thus: Antimicrobial activity against Pseudomonas aeruginosa PAO1 by Etest method. In kind it is functional.
Series [13] deals with Pseudomonas aeruginosa. The series can be described thus: Antimicrobial activity against Pseudomonas aeruginosa PAO1 by Etest method in presence of Tazobactam. In kind it is functional. The method, boiled down: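 Etest MICs of piperacillin-tazobactam for P. aeruginosa PAO1 electroporated with pUCP24 carrying cloned blaVIM-1 or blaVIM-13, with the insert in lacZ promoter orientation. Transformants were selected on 50 μg/ml gentamicin LB agar. Testing followed the manufacturer's recommendations, with CLSI breakpoints.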

The subject of series [14] is Pseudomonas aeruginosa. Kind of series: Antimicrobial activity against Pseudomonas aeruginosa isolate PA-SD2 harboring blaVIM-1 gene by Etest method. It counts as functional.
Series [15] concerns Pseudomonas aeruginosa. Kind of series: Antimicrobial activity against Pseudomonas aeruginosa PAO1 harboring pUCP carrying VIM-1 gene by Etest method in presence of Tazobactam. It counts as functional.
The subject of series [16] is Pseudomonas aeruginosa. Kind of series: Antimicrobial activity against Pseudomonas aeruginosa PAO1 harboring pUCP carrying VIM-13 gene by Etest method. In kind it is functional. The method, boiled down:
as §1

Series [17] concerns CO/N=C(\C(=O)N[C@@H]1C(=O)N2C(C(=O)O)=C(COC(N)=O)CS[C@H]12)c1ccco1. The following applies: Pseudomonas aeruginosa.
In series [18] the test system is CC(=O)OCC1=C(C(=O)O)N2C(=O)[C@@H](NC(=O)Cc3cccs3)[C@H]2SC1. The following applies: Pseudomonas aeruginosa.
Series [19] deals with C[C@@H](O)[C@H]1C(=O)N2C(C(=O)O)=C(S[C@@H]3CN[C@H](C(=O)N(C)C)C3)[C@H](C)[C@H]12. The following applies: Pseudomonas aeruginosa.
In series [20] the test system is CC(C)(O/N=C(\C(=O)N[C@@H]1C(=O)N2C(C(=O)[O-])=C(C[n+]3ccccc3)CS[C@H]12)c1csc(N)n1)C(=O)O. The following applies: Pseudomonas aeruginosa.
Series [21] deals with CO/N=C(\C(=O)N[C@@H]1C(=O)N2C(C(=O)O)=C(COC(C)=O)CS[C@H]12)c1csc(N)n1. The following applies: Pseudomonas aeruginosa.
Series [22] deals with CC1(C)S[C@@H]2[C@H](NC(=O)[C@H](N)c3ccccc3)C(=O)N2[C@H]1C(=O)O. The following applies: Pseudomonas aeruginosa.
Series [23] relates to CC1(C)S[C@@H]2[C@H](NC(=O)Cc3ccccc3)C(=O)N2[C@H]1C(=O)O. The following applies: Pseudomonas aeruginosa.
The test system of series [24] is CCN1CCN(C(=O)N[C@@H](C(=O)N[C@@H]2C(=O)N3[C@@H]2SC(C)(C)[C@@H]3C(=O)O)c2ccccc2)C(=O)C1=O. The following applies: Pseudomonas aeruginosa.
Series [25] deals with CO/N=C(\C(=O)N[C@@H]1C(=O)N2C(C(=O)O)=C(COC(N)=O)CS[C@H]12)c1ccco1. The following applies: Pseudomonas aeruginosa. The source holds these as a separate data set.
In series [26] the test system is CC(=O)OCC1=C(C(=O)O)N2C(=O)[C@@H](NC(=O)Cc3cccs3)[C@H]2SC1. The following applies: Pseudomonas aeruginosa. The source holds these as a separate data set.
Series [27] deals with C[C@@H](O)[C@H]1C(=O)N2C(C(=O)O)=C(S[C@@H]3CN[C@H](C(=O)N(C)C)C3)[C@H](C)[C@H]12. The following applies: Pseudomonas aeruginosa. The source holds these as a separate data set.
Series [28] has as its system CC(C)(O/N=C(\C(=O)N[C@@H]1C(=O)N2C(C(=O)[O-])=C(C[n+]3ccccc3)CS[C@H]12)c1csc(N)n1)C(=O)O. The following applies: Pseudomonas aeruginosa. This is another data set of the same source.
Series [29] relates to CO/N=C(\C(=O)N[C@@H]1C(=O)N2C(C(=O)O)=C(COC(C)=O)CS[C@H]12)c1csc(N)n1. The following applies: Pseudomonas aeruginosa. The source holds these as a separate data set.
For series [30], the system named is CC1(C)S[C@@H]2[C@H](NC(=O)[C@H](N)c3ccccc3)C(=O)N2[C@H]1C(=O)O. The following applies: Pseudomonas aeruginosa. The source holds these as a separate data set.
Series [31] has as its system CC1(C)S[C@@H]2[C@H](NC(=O)Cc3ccccc3)C(=O)N2[C@H]1C(=O)O. The following applies: Pseudomonas aeruginosa. The source holds these as a separate data set.
The subject of series [32] is CCN1CCN(C(=O)N[C@@H](C(=O)N[C@@H]2C(=O)N3[C@@H]2SC(C)(C)[C@@H]3C(=O)O)c2ccccc2)C(=O)C1=O. The following applies: Pseudomonas aeruginosa. This is another data set of the same source.

Take `CCN1CCN(C(=O)N[C@@H](C(=O)N[C@@H]2C(=O)N3[C@@H]2SC(C)(C)[C@@H]3C(=O)O)c2ccccc2)C(=O)C1=O` [PIPERACILLIN]: the MIC in the series on Pseudomonas aeruginosa [1] was > 256 µg/mL; in the series with Escherichia coli [2], 6 µg/mL; in the series on Escherichia coli [3], 8 µg/mL (≈ 15.5 µM); with Pseudomonas aeruginosa [4], 192 µg/mL; with Escherichia coli [5], 8 µg/mL; with Pseudomonas aeruginosa [6], > 256 µg/mL. In addition, the MIC was 1 µg/mL with Escherichia coli [7]; 64 µg/mL (≈ 124 µM) against Pseudomonas aeruginosa [8]; 1.5 µg/mL (≈ 2.9 µM) in the series on Escherichia coli [9]; 6 µg/mL (≈ 11.6 µM) against Escherichia coli [10]; > 256 µg/mL in the series on Pseudomonas aeruginosa [11]; 3 µg/mL (≈ 5.8 µM) in the series on Pseudomonas aeruginosa [12]. In addition, the MIC with Pseudomonas aeruginosa [13] was 3 µg/mL; in the series on Pseudomonas aeruginosa [14], > 256 µg/mL; with Pseudomonas aeruginosa [15], 48 µg/mL; in the series on Pseudomonas aeruginosa [16] it was 192 µg/mL (≈ 371 µM).

For “Class B carbapenemase VIM-13 (Pseudomonas aeruginosa) (from UniProt Q2HY42)”, the kcat/Km is 5e+06 M⁻¹ s⁻¹ in series [17]; 8.6e+06 M⁻¹ s⁻¹ in [18]; 592000 M⁻¹ s⁻¹ in series [19]; 1.9 M⁻¹ s⁻¹ in series [20]; 2.6e+06 M⁻¹ s⁻¹ in [21]; 340000 M⁻¹ s⁻¹ in [22]. The specificity constant (kcat/Km) in series [23] came out at 670000 M⁻¹ s⁻¹; in series [24], 490000 M⁻¹ s⁻¹. Also, the Km in [25] came to 56 µM; in [26], 76 µM; in series [27] it was 15.5 µM; in series [28], 509 µM; in [29] it was 233 µM; in series [30], 197 µM. The values for the Michaelis constant (Km) in series [31] and in series [32] were 1130 µM and 729 µM, respectively. Further, the kcat in series [25] worked out at 283 s⁻¹; in series [26], 656 s⁻¹; in [27], 9 s⁻¹; in series [28], 10 s⁻¹; in [29] it was 612 s⁻¹; in [30], 67 s⁻¹. Besides, the kcat was 757 s⁻¹ in series [31] and 362 s⁻¹ in [32].
